Measurements gathered from unrelated publications.
Lines come from different studies, so protocols differ.
Sample: Caco-2

SMILES	setting	quantity	result
COc1ccc(CCC(=O)c2c(O)cc(O[C@@H]3O[C@H](CO)[C@@H](O)[C@H](O)[C@H]3O[C@@H]3O[C@@H](C)[C@H](O)[C@@H](O)[C@H]3O)cc2O)cc1O	100 µg/mL, 2 h	Papp B→A	8.96 ×10⁻⁶ cm/s
Cc1cc(-c2ccnc3[nH]cc(F)c23)cc(F)c1[C@@]1(O)[C@H](C)CN(C2CCS(=O)(=O)CC2)C[C@@H]1C	10 µM	Papp	14.8 ×10⁻⁶ cm/s
COc1ccc(-c2cc(=O)c3c(O)cc(O[C@@H]4O[C@H](CO[C@@H]5O[C@@H](C)[C@H](O)[C@@H](O)[C@H]5O)[C@@H](O)[C@H](O)[C@H]4O)cc3o2)cc1O	100 µg/mL, 2 h	Papp B→A	35.1 ×10⁻⁶ cm/s
O=c1cc(-c2ccc(O)cc2)oc2c([C@@H]3O[C@H](CO)[C@@H](O)[C@H](O)[C@H]3O)c(O)cc(O)c12	200 µg/mL	Papp A→B	0.322 ×10⁻⁶ cm/s
CNC(=O)c1ccccc1Nc1cc(Nc2ccc(N3CCOCC3)cc2OC)ncc1C(F)(F)F	20 µM, 2 h	Papp	18 ×10⁻⁶ cm/s
Cc1cc(-c2ccnc3[nH]cc(F)c23)cc(F)c1[C@@]1(O)[C@H](C)CN(C(=O)CN)C[C@@H]1C	10 µM	Papp	5.2 ×10⁻⁶ cm/s
O=C1CCC(N2Cc3cc(C4CCN(Cc5ccccc5)CC4)ccc3C2=O)C(=O)N1 (stereo not drawn)	10 µM, 2 h	Papp	8.1 ×10⁻⁶ cm/s
Cc1cc(C)c(CNC(=O)c2cc(Cl)c3c(c2C)O[C@@](C)([C@H]2CC[C@H](N(C)C)CC2)O3)c(=O)[nH]1	1 µM	Papp B→A	20.7 ×10⁻⁶ cm/s
O=C(Nc1ccc(OC(F)(F)F)cc1)N[C@H]1CC[C@H](Oc2ccc(C(=O)O)cc2)CC1	–	Papp	4.76 ×10⁻⁶ cm/s
C[C@@H]1O[C@@H](OC[C@H]2O[C@@H](Oc3c(-c4ccc(O)c(O)c4)oc4cc(O)cc(O)c4c3=O)[C@H](O)[C@@H](O)[C@@H]2O)[C@H](O)[C@H](O)[C@H]1O	50 µg/mL	Papp A→B	0.228 ×10⁻⁶ cm/s
Oc1cc(O)c2c(c1)O[C@H](c1ccc(O)c(O)c1)[C@H](O)C2	100 µg/mL, 2 h	Papp B→A	0.55 ×10⁻⁶ cm/s
O=S1(=O)OC(c2ccc(O)cc2)(c2ccc(O)cc2)c2ccccc21	–	Papp	0.54 ×10⁻⁶ cm/s
